Hits are enriched below; roughly 4.5% of the tested compounds scored in any of these assays.
HCV NS3 hel inh: HCV NS3 helicase inhibition; NS3 helicase DNA unwinding, Cy5 molecular beacon fluorescence; inhibition, % at 10.9 µM; 290,000 compounds, 0.56% hits;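 active = inhibition above the mean of all tested compounds plus 3 SD, set per campaign, cut at about 35% in these data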
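System: NS3 helicase fragment of HCV / Schedule: 1 h at 25 °C / Control set: DMSO alone as 0% and 110 µM thioflavine S as 100% / Reagent: Cy5/quencher beacon DNA duplex and ATP to start / Technique: Cy5 fluorescence / Replication: singlicate / Evaluation: % inhibition of end-to-start signal ratio versus controls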
CHOP inhibitor: CHOP inhibition in unfolded protein response; CHO-K1 CHOP-promoter luciferase, tunicamycin-induced, 15-18 h; inhibition, % at 10 µM; 220,000 compounds, 3.8% hits; AID 2732;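 active = compounds that reduced the stress-induced luciferase reporter signal by more than about 70% of percent inhibition, limit read from the data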
UPR CHOP act: apoptotic UPR (CHOP) activation | CHO-CHOP luciferase reporter, luminescence; percent of tunicamycin response over DMSO baseline | 330,000 compounds, 0.34% hits | activation, % at 10 µM | AID 449763;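 active = at 10 µM dose, activation of 40% or more, normalized to positive control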
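System: CHO-CHOP luciferase reporter cell line | Buffer or medium: F12 medium containing 10% fetal bovine serum | Doses: One dose, 10 µM in 0.5% DMSO | Times: 6 h compound exposure at 37 °C after overnight seeding | Signal: Luciferase luminescence | Read-out: % activation vs tunicamycin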
PfM18AAP inh: blocks P. falciparum M18 aspartyl aminopeptidase; 290,000 compounds, 1.2% hits; recombinant PfM18AAP, H-Glu-NHMec fluorogenic cleavage; inhibition, % at 7.35 µM;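 active = inhibition above the campaign mean inhibition over all tested compounds plus 3 SD, cut at about 28% in these data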
UPR XBP1 act: activators of adaptive arm of unfolded protein response (XBP1); CHO-XBP1 luciferase reporter, IRE1-XBP1 UPR activation, luminescence; percent of tunicamycin response, DMSO as zero; activation, % at 20 µM; 330,000 compounds, 0.33% hits;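 active = versus positive control, 20 µM dose yields 30% or more activation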
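Material – CHO cell line with stable XBP1 luciferase reporter · Buffer or medium – F12 plus 10% FBS · Compound – single point, 20 µM final compound, 1% DMSO · Schedule – 16-18 h cell attachment at 37 °C, then 6 h compound exposure · Signal – Steady-Glo luminescence read · Benchmarks – high control tunicamycin 10 µg/mL final, low control DMSO vehicle only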
p97 ATPase inh: blocks human p97 ATPase activity | inhibition, % at 8 µM | recombinant p97 ATPase, Kinase-Glo ATP luminescence, 3 h | 220,000 compounds, 0.42% hits | P55072; in the data active = inhibition above about 15%
Target sequence (P55072 whole entry, looked up): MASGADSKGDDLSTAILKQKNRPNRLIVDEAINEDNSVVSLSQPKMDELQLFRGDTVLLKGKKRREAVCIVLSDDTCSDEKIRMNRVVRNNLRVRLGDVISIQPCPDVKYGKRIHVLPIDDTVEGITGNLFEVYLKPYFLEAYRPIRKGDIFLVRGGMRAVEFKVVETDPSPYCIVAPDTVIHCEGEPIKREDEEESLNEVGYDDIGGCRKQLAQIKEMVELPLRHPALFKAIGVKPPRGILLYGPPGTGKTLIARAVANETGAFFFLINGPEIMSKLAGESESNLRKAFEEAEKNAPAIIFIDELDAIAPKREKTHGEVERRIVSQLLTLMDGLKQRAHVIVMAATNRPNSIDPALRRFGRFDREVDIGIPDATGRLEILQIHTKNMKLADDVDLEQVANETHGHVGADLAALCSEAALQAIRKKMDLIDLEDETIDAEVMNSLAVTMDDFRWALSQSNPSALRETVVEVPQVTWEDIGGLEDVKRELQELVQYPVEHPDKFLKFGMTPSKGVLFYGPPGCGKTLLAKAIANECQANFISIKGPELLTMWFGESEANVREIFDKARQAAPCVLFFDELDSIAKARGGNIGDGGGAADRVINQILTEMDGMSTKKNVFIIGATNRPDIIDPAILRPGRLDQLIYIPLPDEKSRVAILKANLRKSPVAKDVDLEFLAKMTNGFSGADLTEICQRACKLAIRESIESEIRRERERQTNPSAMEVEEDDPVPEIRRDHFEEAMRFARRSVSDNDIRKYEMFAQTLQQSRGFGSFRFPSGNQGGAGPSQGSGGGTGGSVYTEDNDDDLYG
NS3 hel confirm: HCV NS3 helicase inhibition, confirmation assay; inhibition, % at 10.9 µM; shares compounds with HCV NS3 hel inh; 1,600 compounds, 31% hits; NS3 helicase DNA unwinding, Cy5 molecular beacon fluorescence;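 active = inhibition above the mean of all tested compounds plus 3 SD, cutoff set per campaign, cut at about 36% in these data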
FID counter trip: counter-screen for HCV NS3 helicase inhibitors: DNA intercalator displacement; DNA fluorescent intercalator displacement, fluorescence; inhibition, % at 7.9 µM; shares compounds with HCV NS3 hel inh; AID 1945; 1,600 compounds, 4% hits; in the data active = inhibition above about 37%;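 also: higher means more displacement of ethidium bromide from the DNA hairpin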
FID counter DR: counter-screen for HCV NS3 helicase inhibitors: DNA intercalator displacement dose response | IC50, µM | shares compounds with HCV NS3 hel inh | 120 tested, under 10 active | fluorescent intercalator displacement from DNA, fluorescence | AID 2172; call rule not given here
A number is an active result; n = inactive; x = no result shown.

SMILES	HCV NS3 hel inh	CHOP inhibitor	UPR CHOP act	PfM18AAP inh	UPR XBP1 act	p97 ATPase inh	NS3 hel confirm	FID counter trip	others
CCN(CC)c1ccc(/C=C(\C#N)c2nc(-c3cccs3)c(NC(C)=O)s2)cc1	45	n	x	n	x	n	n	n
N/C(CC(=O)Nc1cc(C(F)(F)F)ccc1Cl)=N\O	n	n	n	n	n	n	n	n
NC1=C(c2ccccc2)C(=O)NC1=O	36.7	x	n	n	n	x	n	n
CC1CCCC(C)N1C(=O)CSc1ncccn1 (configuration not stated)	n	x	n	n	n	x	x	x
Cc1ccc(-n2c(SCC(=O)O)nc3sc4c(c3c2=O)C(C)CCC4)cc1 (configuration not stated)	55	x	n	n	n	x	66	n
CNc1ccc(Br)cc(C(=O)/C=C/c2ccc3c(c2)OCO3)c1=O	54	n	n	28	n	15	45	n
COc1ccc(C(=O)Nc2ccccc2C(=O)O)cc1Cl	39.1	n	n	n	n	n	n	n
CC(C)OC(=O)c1cccc(-c2ccc(C=O)o2)c1	n	n	n	n	n	n	x	x
Cc1nnc(SCC2=C(C(=O)O)N3C(=O)C(NC(=O)Cn4nc(C(F)F)c(Cl)c4C)C3SC2)s1 (configuration not stated)	45	n	n	n	n	n	38	n
O=C(c1ccccc1)c1coc2c1C(=O)c1ccccc1C2=O	n	n	n	n	n	n	x	x
COCCn1c(=S)[nH]c2sc3c(c2c1=O)CCCC3	52	x	n	n	n	x	n	n
C#CCSC1=C(C#N)C(c2cccs2)C(C(=O)OCC)=C(C)N1 (configuration not stated)	45.6	n	n	n	n	n	n	n
O=C(c1ccc(-c2ccccc2)cc1)c1ccc([N+](=O)[O-])cc1	n	n	n	n	n	n	x	x
Cc1ccc(NC(=O)NCc2c(C)nn(C)c2C)cc1Cl	n	n	n	n	n	n	x	x
COc1ccc(OC)c(NC(=O)C(=O)N/N=C(\C)CC(=O)Nc2ccc(Cl)cn2)c1	n	x	n	n	n	x	x	x
CC1CC(C)CN(C(=O)COC(=O)COc2ccccc2C#N)C1 (configuration not stated)	x	x	n	x	n	x	x	x
Cc1ccc(O)c(C(CC(=O)NC(C)C)c2ccccc2)c1 (configuration not stated)	n	n	n	n	n	n	x	x
COc1ccc(C2(CNC(=O)/C=C/c3ccco3)CCCC2)cc1OC	38	n	n	n	n	n	n	n
CC(C)=CCc1c(O)cc2c(=O)c3ccc(O)cc3oc2c1O	x	x	n	x	n	x	x	x
Cc1ccc(C)c(S(=O)(=O)N2CCN(C(=O)CN3C(=O)NC(C)(C)C3=O)CC2)c1	x	x	n	x	n	x	x	x
COC(=O)CCCc1nc2ccccc2s1	n	n	n	n	n	n	x	x
O=C(NC(Cc1ccccc1)C(=O)O)/C(=C\c1ccco1)NC(=O)c1ccccc1 (configuration not stated)	36.5	n	n	n	n	n	54.1	n
COc1ccc(S(=O)(=O)N2CCN(Cc3ccccc3)CC2)cc1OC	97.1	x	n	n	n	x	n	n
O=C(COc1ccc(-c2ccccc2)cc1)N/N=C/c1cc(O)ccc1Br	37.5	81.5	n	n	n	n	n	n
O=C(CNC(=O)c1ccccc1)N/N=C/C=C/c1ccccc1	n	x	n	n	n	x	x	x
SMILES	HCV NS3 hel inh	CHOP inhibitor	UPR CHOP act	PfM18AAP inh	UPR XBP1 act	p97 ATPase inh	NS3 hel confirm	FID counter trip	others
Cn1c(NC(=O)c2ccccc2F)c(-c2cccs2)c(=O)c2ccccc21	n	n	n	n	n	n	x	x
CCN(CC)S(=O)(=O)c1ccc(OC)c(NC(=O)/C=C/c2ccco2)c1	63	n	n	n	n	n	n	n
O=C(Nc1ncc(Br)s1)C(Cc1ccccc1)n1cccc1 (configuration not stated)	44	n	n	n	n	n	n	n
S=C(NCc1ccccc1)Nc1ccncc1	n	x	n	n	n	x	x	x
COc1ccccc1CCNC(=O)c1cc(-c2ccccn2)nc2ccc(Br)cc12	n	n	n	n	n	n	x	x
COc1ccc(OC)c(NC(=O)c2c(NC(=O)CNCc3ccco3)sc3c2CCC3)c1	n	n	n	n	n	n	x	x
CCC(CC)NC(=O)c1nn(Cc2ccccc2)c(=O)c2ccccc12	n	x	n	n	n	x	x	x
Cc1ccc(S(=O)(=O)N2CCN(S(C)(=O)=O)C2C)cc1 (configuration not stated)	x	x	n	x	n	x	x	x
Cc1ccc(NC(=O)c2cc(C)n(-c3cccc(C)c3)c2C)cc1	n	n	n	n	n	n	x	x
Cc1cccc(NC(=S)Nc2ccc(N3CCOCC3)cc2)c1C	40	n	n	n	n	n	n	n
Cc1nc(SCC(=O)Nn2c(-c3ccccc3)nc3ccccc3c2=O)n[nH]1	46.8	n	n	n	n	n	n	n
C=CCNC(=O)/C(C#N)=C\c1cc(Cl)c(O)c(OCC)c1	n	n	x	n	x	n	x	x
CCOc1ccc(NC(=O)CN(C)Cc2ccc3c(c2)OCO3)cc1S(=O)(=O)N1CCCC1	x	x	n	x	n	x	x	x
COc1cc(C)ccc1OCCCOc1ccccc1Cl	n	n	n	n	n	n	x	x
Cc1ccc(COC(=O)CCN=C2NS(=O)(=O)c3ccccc32)cc1	x	x	n	x	n	x	x	x
CCOc1ccc(C(=O)NNC(=O)C2CC(=O)N(c3ccc(C)cc3)C2)cc1 (configuration not stated)	x	x	n	x	n	x	x	x
CN(C)c1ccc(N2CN=C3SCC(=O)N3C2)cc1	59	n	n	n	n	n	n	n
O=C(O)c1cc(-c2ccc(/C=c3\sc4nc5ccc(Br)cc5n4c3=O)o2)ccc1Cl	38	x	x	n	x	x	73	n
CC(C(=O)NC1CCCCCC1)c1ccc([N+](=O)[O-])cc1 (configuration not stated)	n	x	n	n	n	x	x	x

Assay outcomes deposited in PubChem BioAssay by several laboratories.
